The source made the active and inactive calls. The calls are words filed in the database; no cut-off is given here.
Key:
[1] = molecular target: T1, Dopamine beta-hydroxylase (Homo sapiens) (UniProt P09172); experiment: Effect on DBH activity in presence of dopamine by measuring Noradrenaline level; type: functional; parameters: concentration or dose not given beside the values
T1 sequence (whole entry): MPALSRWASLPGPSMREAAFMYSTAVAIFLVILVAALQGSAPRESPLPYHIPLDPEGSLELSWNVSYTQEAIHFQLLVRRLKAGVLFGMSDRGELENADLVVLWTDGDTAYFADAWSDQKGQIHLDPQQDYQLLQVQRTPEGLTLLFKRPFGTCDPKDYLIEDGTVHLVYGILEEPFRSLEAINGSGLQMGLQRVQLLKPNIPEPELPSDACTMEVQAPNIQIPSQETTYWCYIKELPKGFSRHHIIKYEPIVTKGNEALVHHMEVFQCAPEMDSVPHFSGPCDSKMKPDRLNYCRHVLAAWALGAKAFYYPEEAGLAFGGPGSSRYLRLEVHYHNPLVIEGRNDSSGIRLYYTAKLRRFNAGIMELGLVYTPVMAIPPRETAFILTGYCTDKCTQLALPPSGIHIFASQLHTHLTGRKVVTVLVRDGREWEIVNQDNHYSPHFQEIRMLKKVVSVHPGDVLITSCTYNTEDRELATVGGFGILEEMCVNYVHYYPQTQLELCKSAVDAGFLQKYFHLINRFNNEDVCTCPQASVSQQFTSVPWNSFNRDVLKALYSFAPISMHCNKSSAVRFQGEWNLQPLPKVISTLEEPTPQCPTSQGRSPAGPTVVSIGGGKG
Procedure, shortened: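 Inhibitor at 5 µM in 200 mM sodium acetate pH 5.0 containing N-ethylmaleimide, CuSO4, catalase, pargyline, fumarate and 20 mM ascorbate. Preincubated 20 min at 37 °C, then dopamine added as substrate and reacted 45 min at 37 °C. Stopped with perchloric acid and filtered. Noradrenaline formed quantified by HPLC-ECD (0.75 V). Residual activity given as % of control, mean ± SEM of three experiments.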

Mus musculus [2] = experiment: Decrease in noradrenaline tissue levels in mice heart at 100 mg/kg, po after 18 hrs; type: functional, organism-based; parameters: dose 100 mg/kg; details: NMR1
Procedure, shortened: (§1)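 Male NMRI mice housed 10 per cage on a 12 h light/dark cycle at 22 °C. Compound given at 100 mg/kg by oral gavage in water vehicle. Animals decapitated at set times postdose; heart tissue held in 0.2 M perchloric acid for 12 h at 4 °C in the dark, then filtered. NA measured by HPLC with electrochemical detection. Expressed as % of vehicle control, mean ± SEM, n=4 per group.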

Mus musculus [3] = organism: Mus musculus; experiment: Decrease in noradrenaline tissue levels in mouse brain parietal cortex after 9 hrs; type: functional, organism-based; details: NMR1
Procedure, shortened: (§2)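 Male NMRI mice given test compound or vehicle (water) orally by gavage at a range of doses. At 9 h postdose, decapitation. Tissue (left ventricle or brain parietal cortex) weighed, held in 0.2 M perchloric acid 12 h at 4 °C in the dark, then filtered by centrifugation. Noradrenaline measured by HPLC with electrochemical detection. Value given as % of vehicle control.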

Rattus norvegicus [4] = organism: Rattus norvegicus; experiment: Decrease in noradrenaline tissue levels in rat brain parietal and frontal cortex; type: functional, organism-based; details: Wistar, Cerebral cortex
Procedure, shortened: (§3)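 Male Wistar rats dosed orally by gavage at 100 mg/kg, with water as vehicle. Killed by decapitation 9 h postdose. Frontal and parietal cortex, left atrium and left ventricle taken, extracted in 0.2 M perchloric acid (12 h, 4 °C, dark) and filtered. Noradrenaline by HPLC-electrochemical detection, as % of control without inhibitor. Mean ± SEM, four animals per group.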

Rattus norvegicus [5] = experiment: Decrease in noradrenaline tissue levels in rat at 100 mg/kg, po after 9 hrs; type: functional, organism-based; parameters: dose 100 mg/kg; details: Wistar; procedure, shortened: as §3
Mus musculus [6] = organism: Mus musculus; experiment: Effect on noradrenaline levels in mouse left ventricle after 9 hrs; type: functional, organism-based; details: NMR1, Heart left ventricle; procedure, shortened: as §2
Mus musculus [7] = experiment: Time for maximum effect for noradrenaline tissue reduction at 100 mg/kg, po; type: functional, organism-based; parameters: dose 100 mg/kg; details: NMR1
Procedure, shortened: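 Mice given 100 mg/kg orally in water by gavage. Heart taken 6, 9, 18 and 24 h postdose and extracted in 0.2 M perchloric acid. Noradrenaline measured by HPLC with electrochemical detection, as % of control without inhibitor. Mean ± SEM, four animals per group. Time of maximum effect taken from the time course.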

Mus musculus [8] = experiment: Effect on recovery of noradrenaline levels in mice at 100 mg/kg after 24 hrs; type: functional; procedure, shortened: as §1

Oc1ccc2c(c1)C[C@@H](n1c(CCNCc3ccccc3)cnc1S)CO2
Activity [1]: 4.5%

NCCc1cnc(S)n1[C@H]1COc2c(cccc2[N+](=O)[O-])C1
Activity [1]: 53.2%

NCCc1cnc(S)n1[C@H]1CCc2c(F)cc(F)cc2C1
Activity (Mus musculus [2]): Active
Activity [1]: 1.6%

NCCc1cnc(S)n1[C@H]1COc2ccc(O)cc2C1
Activity [1]: 0%

NCc1cnc(S)n1[C@H]1COc2ccc(O)cc2C1
Activity [1]: 17.8%

COc1cccc2c1OC[C@H](n1c(CCN)cnc1S)C2
Activity [1]: 6.9%

NCc1cnc(S)n1[C@H]1COc2c(F)cc(F)cc2C1
Activity (Mus musculus [2]): Active
Activity [1]: 4.1%

NCCc1cnc(S)n1[C@H]1COc2c(cc(F)c(F)c2F)C1
Activity [1]: 8.2%

NCCc1cnc(S)n1C1CSc2ccc(O)cc2C1 (stereo unspecified)
Activity [1]: 27.3%

Cl.NCCc1cnc(S)n1[C@H]1COc2c(F)cc(F)cc2C1
Activity (Mus musculus [3]): inactive
Activity (Rattus norvegicus [4]): inactive
Activity (Rattus norvegicus [5]): Active
Activity (Mus musculus [6]): Dose-dependent effect
Tmax (Mus musculus [7]): 9 h
Activity (Mus musculus [2]): Active
Activity (Mus musculus [8]): 50%
Activity [1]: 3.3%

NCCc1cnc(S)n1[C@H]1COc2ccc([N+](=O)[O-])cc2C1
Activity [1]: 94.8%

CNCCc1c[nH]c(=S)n1[C@H]1COc2c(F)cc(F)cc2C1
Activity [1]: 2.6%

NCCc1cnc(S)n1[C@H]1COc2ccc(F)cc2C1
Activity [1]: 8%

COc1ccc2c(c1)C[C@@H](n1c(CCNCc3ccccc3)cnc1S)CO2
Activity [1]: 66%

COc1cc(Cl)cc2c1OC[C@H](n1c(CCN)cnc1S)C2
Activity [1]: 36.7%

NCc1cnc(S)n1[C@H]1COc2ccccc2C1
Activity [1]: 0%

Cl.NCc1c[nH]c(=S)n1[C@H]1CCc2c(F)cc(F)cc2C1 [NEPICASTAT HYDROCHLORIDE]
Activity (Mus musculus [3]): Dose-dependent effect
Activity (Rattus norvegicus [4]): Active
Activity (Rattus norvegicus [5]): Active
Activity (Mus musculus [6]): Dose-dependent effect
Tmax (Mus musculus [7]): 9 h
Activity (Mus musculus [2]): Active
Activity (Mus musculus [8]): 50%
Activity [1]: 0%

CNCCc1cnc(S)n1[C@H]1COc2ccccc2C1
Activity [1]: 2.2%

NCCc1cnc(S)n1[C@H]1CCc2ccccc2C1
Activity [1]: 16.8%

COc1ccc2c(c1)C[C@@H](n1c(CCN)cnc1S)CO2
Activity [1]: 54.5%

NCCc1cnc(S)n1[C@H]1COc2c(O)cccc2C1
Activity [1]: 125%

COc1ccc2c(c1)CC(n1c(CCN)cnc1S)CS2 (stereo unspecified)
Activity [1]: 99.4%

NCCc1cnc(S)n1[C@H]1COc2cc(F)c(F)cc2C1
Activity [1]: 9.4%

NCCc1cnc(S)n1[C@H]1COc2c(F)cccc2C1
Activity [1]: 6.9%

NCCc1cnc(S)n1[C@H]1COc2ccccc2C1
Activity [1]: 3%

NCCCc1cnc(S)n1[C@H]1CCc2c(F)cc(F)cc2C1
Activity [1]: 8.1%

COc1cc(Cl)c2c(c1)C[C@@H](n1c(CCN)cnc1S)CO2
Activity [1]: 94%

NCCc1cnc(S)n1[C@H]1COc2cc(Cc3ccccc3)c(O)cc2C1
Activity [1]: 86.1%

CNCCc1cnc(S)n1[C@H]1COc2ccc(O)cc2C1
Activity [1]: 15.5%

NCCc1cnc(S)n1[C@@H]1COc2c(F)cc(F)cc2C1
Activity [1]: 50.2%
